Results: ChEMBL document CHEMBL4028909, “Discovery of an Orally Bioavailable Benzofuran Analogue That Serves as a β-Amyloid Aggregation Inhibitor for the Potential Treatment of Alzheimer's Disease” (J Med Chem, 2018)
The source made the active and inactive calls. The rule behind the calls is not given here.

Legend:
[1] = target: Amyloid-beta precursor protein (Homo sapiens) (UniProt P05067); test: Induction of HFIP-pretreated amyloid beta (1 to 42) (unknown origin) disaggregation after 1 hr by transmission electron microscopic method
HT-22 = test: Neuroprotective activity against amyloid beta-induced toxicity in mouse HT22 cells assessed as increase in cell viability preincubated for 1 hr followed by amyloid beta challenge measured after 18 hrs by MTT assay; assay type: functional, cell-based
In short: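 Mouse hippocampal HT22 cells were treated with compound at several concentrations and then exposed to preformed Aβ aggregates made from 25 μM monomeric Aβ. Viability was read by MTT and scaled between untreated cells and Aβ-only cells. Mean±SD of three independent experiments; one-way ANOVA with Dunnett test.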

[2] = target: Amyloid-beta precursor protein (Homo sapiens) (UniProt P05067); test: Induction of HFIP-pretreated amyloid beta (1 to 42) (unknown origin) disaggregation after 48 hrs by silver staining-based SDS-PAGE analysis
In short: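 Aβ aggregates were incubated with compound for 48 h, with congo red as positive control. Size distribution (monomer, dimer, trimer, high-molecular-weight species) was analysed by SDS-PAGE with silver staining at the start and at the end of incubation.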

Mus musculus [3] = test: Reversal of cognitive deficit in amyloid beta (1 to 42)-treated Alzheimer's disease ICR mouse model assessed as increase in step-through latency time administered orally for 3 consecutive days by passive avoidance test; assay type: functional
In short: (§1)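 Acute AD model: preformed Aβ aggregates injected into the brains of normal mice. Compound given orally for three consecutive days, then step-through passive avoidance was tested by a standard protocol. Read-out is step-through latency (sec), compared against control and vehicle groups.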

Mus musculus [4] = test: Reversal of cognitive deficit in amyloid beta (1 to 42)-treated Alzheimer's disease ICR mouse model assessed as step-through latency time at 10 mg/kg, po administered for 3 consecutive days by passive avoidance test; assay type: functional; in short: as §1
Mus musculus [5] = test: Reversal of cognitive deficit in amyloid beta (1 to 42)-treated Alzheimer's disease ICR mouse model assessed as increase in spatial memory function administered orally for 3 consecutive days by Y maze test; assay type: functional
In short: (§2)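 Acute AD model: preformed Aβ aggregates injected directly into the brains of normal mice to induce acute neurotoxicity. Compound given orally for three consecutive days, then the Y-maze was run. Read-out is percentage of spontaneous alternation, compared against normal and vehicle-treated mice.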

Mus musculus [6] = test: Reversal of cognitive deficit in amyloid beta (1 to 42)-treated Alzheimer's disease ICR mouse model assessed as increase in spatial memory function by measuring spontaneous alternation at 10 mg/kg, po administered for 3 consecutive days by Y maze test relative to control; assay type: functional; in short: as §2
Mus musculus [7] = test: Reversal of cognitive deficit in double APP/PS1 transgenic Alzheimer's disease mouse model assessed as increase in spatial memory function by measuring spontaneous alternation at 30 mg/kg, po qd administered for 8 weeks by Y maze test (reference value: 52.64 +/- 4.15%); assay type: functional
In short: (§3)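 APP/PS1 double transgenic mice, 29 weeks old, dosed orally once daily at 30 or 100 mg/kg for eight weeks. Y-maze spontaneous alternation (%) was then measured against vehicle-treated mice, and mice were watched for apparent toxicity.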

Mus musculus [8] = test: Reversal of cognitive deficit in double APP/PS1 transgenic Alzheimer's disease mouse model assessed as increase in spatial memory function by measuring spontaneous alternation at 100 mg/kg, po qd administered for 8 weeks by Y maze test (reference value: 52.64 +/- 4.15%); assay type: functional; in short: as §3
Mus musculus [9] = test: Toxicity in double APP/PS1 transgenic Alzheimer's disease mouse model at 30 to 100 mg/kg, po qd administered for 8 weeks; assay type: organism-based; details: in vivo, 1344 h; in short: as §3
Mus musculus [10] = test: Antiamyloidogenic activity in po dosed double APP/PS1 transgenic Alzheimer's disease mouse model assessed as decrease in amyloid beta (1 to 42) levels in brain administered as qd for 8 weeks by sandwich ELISA; assay type: functional, organism-based
In short: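 APP/PS1 mice, 29 weeks old, were dosed orally once daily for eight weeks at 30 or 100 mg/kg, with a vehicle group. Brain tissue was homogenized and amyloid fibrils were solubilized to monomers. Aβ1-40 and Aβ1-42 were then quantified by immunoassay with antibodies specific to monomeric Aβ.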

[11] = Terminal half life in mouse at 3 mg/kg, iv; assay type: ADME, organism-based; details: in vivo, read-out: beta t1/2 (converted)
In short: (§4)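 Mouse pharmacokinetics: single i.v. dose of 3 mg/kg, or oral doses of 3, 10 and 30 mg/kg. Plasma concentration–time curves gave T1/2 (terminal, hr), Tmax (hr), Cmax, AUC and bioavailability (%).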

[12] = Cmax in mouse at 3 mg/kg, po; assay type: ADME, organism-based; parameters: dose 3 mg/kg, route oral; details: in vivo
In short: (§5)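 Mice received a single dose of 3 mg/kg i.v. or 3, 10 or 30 mg/kg orally. Plasma concentration-time profiles were analysed for AUC from zero to infinity and to the last measured time (hr*ng/mL), Cmax (ng/mL, C0 after i.v.), Tmax and terminal half-life (hr), and oral bioavailability (%).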

[13] = Terminal half life in mouse at 10 mg/kg, po; assay type: ADME, organism-based; details: in vivo, read-out: beta t1/2 (converted); in short: as §4
[14] = Tmax in mouse at 30 mg/kg, po; assay type: ADME, organism-based; details: in vivo; in short: as §4
[15] = Cmax in mouse at 30 mg/kg, po; assay type: ADME, organism-based; parameters: dose 30 mg/kg, route oral; details: in vivo; in short: as §5
Rattus norvegicus = test: Volume of distribution at steady state in po dosed rat; assay type: ADME, organism-based; details: in vivo
[16] = Half life in po dosed rat; assay type: ADME, organism-based; details: in vivo
[17] = Half life in po dosed dog; assay type: ADME, organism-based, Canis lupus familiaris; details: in vivo
[18] = Cmax in po dosed dog; assay type: ADME, organism-based, Canis lupus familiaris; parameters: route oral; details: in vivo
[19] = Cmax in po dosed ICR mouse; assay type: ADME, organism-based; parameters: route oral; details: in vivo
[20] = AUC in po dosed ICR mouse; assay type: ADME, organism-based; details: in vivo
[21] = Oral bioavailability in dog; assay type: ADME, organism-based, Canis lupus familiaris; details: in vivo
[22] = Ratio of AUC in ICR mouse brain to AUC in ICR mouse plasma at 10 mg/kg, po measured at 1 hr; assay type: ADME, organism-based; details: read-out: Ratio AUC
In short: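 ICR mice (n=3) given a single oral dose of 10 mg/kg. Brain and plasma were sampled over nine hours, at 0.333, 1, 3, 6 and 9 h. Kp was calculated as AUC_brain/AUC_plasma.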

Cytochrome P450 2C9 = Cytochrome P450 2C9 (Homo sapiens, UniProt P11712); test: Inhibition of CYP2C9 in human liver microsomes preincubated for 5 mins followed by addition of NADPH generating system measured after 20 mins by LC-MS/MS analysis; assay type: ADME
In short: (§6)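 Inhibition of each CYP isozyme (1A2, 2A6, 2C8, 2C9, 2C19, 2D6, 3A4) was measured in human liver microsomes. IC50 values were reported in μM.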

Cytochrome P450 3A4 = Cytochrome P450 3A4 (Homo sapiens, UniProt P08684); test: Inhibition of CYP3A4 in human liver microsomes preincubated for 5 mins followed by addition of NADPH generating system measured after 20 mins by LC-MS/MS analysis; assay type: ADME; in short: as §6
[23] = Half-life in po dosed dog; details: in vivo
[24] = Half-life in po dosed monkey; details: rhesus monkey, in vivo

Sequence of Amyloid-beta precursor protein (Homo sapiens) (P05067 whole entry): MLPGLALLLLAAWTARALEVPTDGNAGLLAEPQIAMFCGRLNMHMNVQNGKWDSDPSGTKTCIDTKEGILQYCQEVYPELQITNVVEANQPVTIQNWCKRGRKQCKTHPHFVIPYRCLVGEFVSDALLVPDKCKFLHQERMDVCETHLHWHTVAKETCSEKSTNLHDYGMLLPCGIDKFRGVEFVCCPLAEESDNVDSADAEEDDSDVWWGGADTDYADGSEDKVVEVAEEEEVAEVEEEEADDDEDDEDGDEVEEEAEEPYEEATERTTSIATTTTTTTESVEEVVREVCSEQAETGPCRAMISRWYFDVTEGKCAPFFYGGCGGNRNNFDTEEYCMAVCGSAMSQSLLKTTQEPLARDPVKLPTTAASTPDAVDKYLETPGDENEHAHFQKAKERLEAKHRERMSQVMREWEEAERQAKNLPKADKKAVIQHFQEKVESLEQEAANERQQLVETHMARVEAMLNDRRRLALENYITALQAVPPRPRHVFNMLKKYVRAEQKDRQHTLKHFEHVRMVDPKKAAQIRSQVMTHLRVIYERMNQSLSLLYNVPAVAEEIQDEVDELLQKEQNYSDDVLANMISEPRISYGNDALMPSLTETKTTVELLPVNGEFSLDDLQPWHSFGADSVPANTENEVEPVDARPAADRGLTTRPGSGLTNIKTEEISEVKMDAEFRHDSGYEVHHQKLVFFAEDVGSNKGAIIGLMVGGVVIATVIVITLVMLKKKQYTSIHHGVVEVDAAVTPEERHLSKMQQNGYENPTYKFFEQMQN
Sequence of Cytochrome P450 2C9 (P11712 whole entry): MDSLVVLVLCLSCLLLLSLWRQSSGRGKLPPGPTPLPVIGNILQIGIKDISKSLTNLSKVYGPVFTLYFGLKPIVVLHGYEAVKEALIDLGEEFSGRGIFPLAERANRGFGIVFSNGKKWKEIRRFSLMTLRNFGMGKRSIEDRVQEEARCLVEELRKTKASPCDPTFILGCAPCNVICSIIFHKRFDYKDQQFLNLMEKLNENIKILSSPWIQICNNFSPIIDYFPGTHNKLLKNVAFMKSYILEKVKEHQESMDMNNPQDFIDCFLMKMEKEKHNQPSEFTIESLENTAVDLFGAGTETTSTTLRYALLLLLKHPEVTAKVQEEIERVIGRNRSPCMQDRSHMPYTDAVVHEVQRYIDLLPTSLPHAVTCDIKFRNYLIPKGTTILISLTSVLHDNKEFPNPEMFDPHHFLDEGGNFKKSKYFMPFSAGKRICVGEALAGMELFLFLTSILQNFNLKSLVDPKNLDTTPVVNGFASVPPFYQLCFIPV
Sequence of Cytochrome P450 3A4 (P08684 whole entry): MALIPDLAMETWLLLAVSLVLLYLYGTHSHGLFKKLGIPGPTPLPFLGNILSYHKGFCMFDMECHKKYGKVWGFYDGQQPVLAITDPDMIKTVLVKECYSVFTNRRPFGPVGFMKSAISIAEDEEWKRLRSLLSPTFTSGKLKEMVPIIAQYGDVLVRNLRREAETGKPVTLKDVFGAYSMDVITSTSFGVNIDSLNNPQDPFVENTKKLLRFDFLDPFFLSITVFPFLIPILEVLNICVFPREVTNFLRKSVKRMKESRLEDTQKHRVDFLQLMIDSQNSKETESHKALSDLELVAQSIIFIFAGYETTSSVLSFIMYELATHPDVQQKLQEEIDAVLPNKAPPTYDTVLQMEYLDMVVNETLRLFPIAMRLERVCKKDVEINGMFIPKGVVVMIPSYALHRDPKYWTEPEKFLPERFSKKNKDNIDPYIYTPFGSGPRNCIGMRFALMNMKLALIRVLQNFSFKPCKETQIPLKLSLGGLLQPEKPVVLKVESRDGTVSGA

For COCCCc1ccc2oc(-c3ccc(OC)c(OC)c3)cc2c1, the Activity [1] was “Active”, the Activity (HT-22) was “Dose-dependent effect” and the Activity [2] was “Active”. The Activity (Mus musculus [3]) was “Dose-dependent effect”, the ED50 (Mus musculus [3]; po) was 0.19 mg/kg and the Time (Mus musculus [4]) was 201.2 s. For the same molecule, the Activity (Mus musculus [5]) was “Dose-dependent effect”, the ED50 (Mus musculus [5]; po) was 0.18 mg/kg and the Activity (Mus musculus [6]) was 73.07%. The Activity (Mus musculus [7]) was 63.73%, the Activity (Mus musculus [8]) was 63.93% and the Activity (Mus musculus [9]) was “Non-Toxic”. The Activity (Mus musculus [10]) was “Dose-dependent effect”, the half-life [11] was 1.4 h and the Cmax [12] was 102 ng/mL. It also gave a half-life [13] of 1.6 h, a Tmax [14] of 3 h and a Cmax [15] of 1700 ng/mL. It also gave a Vdss (Rattus norvegicus) of 10 L/kg, a half-life [16] of 3.8 h and a half-life [17] of 1.4 h. The Cmax [18] was 1610 ng/mL, the Cmax [19] was 944 ng/mL and the AUC [20] was 13200 ng·h/mL. For the same molecule, the bioavailability [21] was 25%, the Kp at 1 h [22] was 1.5 and the IC50 (Cytochrome P450 2C9) was greater than 50 µM. For the same molecule, the IC50 (Cytochrome P450 3A4) was greater than 50 µM, the t1/2 [23] was 1.4 h and the t1/2 [24] was 12.9 h.
